Rows were chosen to be rich in hits. Some 2.9% of all compounds tested hit in one or more screens of this group.
CHO-K1 Ca ag = M1 agonist counterscreen hit in parental CHO-K1 cells | Fluo-8 calcium fluorescence; scaled to maximal ATP response, vehicle zero | activation, % at 3 µM | 0.48% of 360,000 active; in the data active means activation above about 15%;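 further: untransfected CHO-K1 host cells lacking M1 receptor as counterscreen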
M1 PAM parental = nonselective activator or artifact in parental CHO-K1 calcium assay; ATP EC20, Fluo-8 calcium fluorescence; 0% at ATP EC20, 100% at ATP max; activation, % at 3 µM; 0.02% of 360,000 active;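 active means activation above the run cutoff, the mean activation of all test compounds plus 3 SD, cut at about 40% in these data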;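 further: peak over basal fluorescence ratio in a 140 s read after ATP addition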
CHO-K1 Ca antag = nonselective inhibitor or artifact in parental CHO-K1 cells. 0.6% of 360,000 active. ATP-induced calcium, Fluo-8 fluorescence. AID 602250. inhibition, % at 3 µM;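 active means inhibition above a per-plate cutoff, the plate's mean sample inhibition plus 3 SD, cut at about 24% in these data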
CHO parental Ca = counter-screen: ATP calcium response change in parental CHO cells; parental CHO-K1, ATP-induced calcium, Fluo-8 fluorescence; inhibition, % at 5.6 µM; 0.63% of 330,000 active; AID 463079;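 active means inhibition above that plate's mean sample inhibition plus 3 SD, cut at about 26% in these data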
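Measured by: calcium-sensitive Fluo-8 fluorescence / Test system: CHO parental line / Controls: ATP-challenged DMSO wells low, unchallenged DMSO wells high / Measure: % inhibition / Compound: single nominal dose of 5.6 µM per compound / Replicates: single well per compound, no replicates / Reagent: ATP as calcium-mobilizing challenge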
OX1R antag-1 = OX1R (human) antagonism; O43613; OX1R-expressing cells, FRET antagonist read-out; inhibition, % at 6.6 µM; 1.8% of 330,000 active; in the data active means inhibition mostly above about 38%, no sharp cut-off; inactive means mostly below about 40%
Target sequence (O43613 whole entry, looked up): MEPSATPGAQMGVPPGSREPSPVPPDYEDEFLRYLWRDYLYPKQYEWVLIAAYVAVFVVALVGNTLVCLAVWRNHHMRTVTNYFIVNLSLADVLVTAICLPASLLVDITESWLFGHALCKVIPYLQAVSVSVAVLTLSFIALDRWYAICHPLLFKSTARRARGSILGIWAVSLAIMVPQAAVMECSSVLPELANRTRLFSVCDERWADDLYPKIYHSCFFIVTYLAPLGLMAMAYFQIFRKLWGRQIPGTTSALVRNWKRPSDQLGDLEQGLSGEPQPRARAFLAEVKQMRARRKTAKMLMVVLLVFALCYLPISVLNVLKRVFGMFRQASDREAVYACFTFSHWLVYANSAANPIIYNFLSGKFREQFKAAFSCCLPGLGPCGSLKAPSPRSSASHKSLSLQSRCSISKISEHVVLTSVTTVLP
OX1R antag-2 = human HCRTR1 antagonism; O43613; 0.43% of 330,000 active; AID 434989; CHO/OX1R cells, Fluo-8 calcium fluorescence, orexin A; inhibition, % at 5 µM;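 active means inhibition above its plate's threshold, mean inhibition of all tested compounds on the plate plus 3 SD, cut at about 37% in these data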
A number is an active result; . = inactive; / = no result shown.

SMILES	CHO-K1 Ca ag	M1 PAM parental	CHO-K1 Ca antag	CHO parental Ca	OX1R antag-1	OX1R antag-2
CC1(C)CC(=O)C(C=NCCN2CCN(CCCCS(=O)(=O)O)CC2)=C(O)C1	.	.	25	.	.	.
CCCN1CCC(=O)N(CCOc2ccccc2)CC1	.	.	24.2	.	.	.
Cc1ccc(S(=O)(=O)NNC(=O)Nc2ccc(Cl)c(Cl)c2)cc1	.	.	.	.	194	.
CCCCCCC[C@@H](C/C=C/CCC(=O)O)OC	.	.	.	.	.	.
CCn1c(=O)cc(SCC(=O)Nc2cccnc2)c2ccccc21	.	.	24.6	.	.	.
COC(=O)C(Cc1ccc(OC(=O)c2ccc(C)cc2)cc1)N1Cc2ccccc2C1=O (centres undefined)	.	.	.	44	.	.
COc1ccc(CCNC(=O)COC(=O)c2ccccn2)cc1	.	.	.	.	.	.
C=CC[n+]1ccc(/C=C2\C=Cc3cc(C)ccc3N2CC)c2ccccc21	.	.	48.8	/	/	/
O=[N+]([O-])c1ccc(-c2nc(-c3ccncc3)no2)cc1	.	.	.	.	63.7	.
Nc1c2ccccc2nc2ccccc12	.	.	.	.	.	.
N#CC1(NC(=O)COC(=O)C2=COCCO2)CCCCC1	19	.	.	.	.	.
O=c1c2ccccc2oc2cc(C#Cc3ccccn3)ccc12	.	.	.	.	.	.
COc1ccc(CC(=O)Nc2nc(-c3ccc(F)c(F)c3)cs2)cc1	.	.	.	.	.	.
COC(=O)C1CSC(C(=O)OC)N1C(=O)CN1CCN(c2ccccc2)CC1 (centres undefined)	.	.	.	.	.	.
Cc1ccc(S(=O)(=O)CC(=O)c2cc(C)c(O)c(C)c2)cc1	.	.	.	.	.	.
O=C(NCc1ccco1)c1ccc(C(=O)NCc2ccco2)cc1	.	.	.	/	/	/
Cc1cc(OCC(=O)Nc2cc(C(C)(C)C)on2)ccc1[N+](=O)[O-]	.	.	.	.	.	.
CCCC1NC(=O)c2cc3ccccc3cc2-n2c1nc1ccc(F)cc1c2=O (centres undefined)	.	.	.	/	/	/
Cc1ccn2c(-c3csc(NCc4ccccc4)n3)c(C)nc2c1	.	.	25	.	.	43
CCOc1ccccc1C(=O)Nc1ccccc1O	.	.	.	.	.	.
O=C(Nc1nc2n(n1)C(c1ccccc1)C=C(c1ccccc1)N2)c1ccco1 (centres undefined)	.	.	.	.	50	.
COC(=O)c1cc(OC)c(OC)cc1NC(=O)c1ccc(OC)cc1	20	.	26	.	.	.
Cc1cc(NC(=O)CSc2nnc(COc3cccc(C)c3C)n2Cc2ccco2)no1	.	.	.	.	.	.
O=S1(=O)CC2NC(=S)N(c3cccc(Br)c3)C2C1 (centres undefined)	.	.	.	.	.	.
Cc1cc(C(=O)COC(=O)c2ccc(O)cc2O)c(C)n1-c1ccc(OC(F)F)cc1	.	.	29	/	/	/
SMILES	CHO-K1 Ca ag	M1 PAM parental	CHO-K1 Ca antag	CHO parental Ca	OX1R antag-1	OX1R antag-2
O=C(Nc1ccccc1C(=O)O)c1cc(S(=O)(=O)Nc2ccccc2)ccc1Cl	.	.	.	.	.	.
COc1ccc2c(c1)C(=NNc1ccc(C(=O)O)cc1)c1cc(OC)ccc1-2	.	.	.	.	.	.
Cc1cccc(Nc2ncnc3c2cnn3C)c1	.	.	29	.	.	.
Cn1cccc([N+](=O)[O-])c1=O	.	.	.	/	/	/
COCCNC(=O)c1ccc2c(c1)C(=O)c1ccccc1-2	.	.	.	.	37	.
COc1ccc(CCn2c(=N)c(C(=O)NCCN3CCOCC3)cc3c(=O)n4ccccc4nc32)cc1OC	.	.	.	.	50	.
CCOC(=O)c1c(NC(=O)COC(=O)c2ccccc2NC)sc(C(=O)N(C)C)c1C	.	.	.	.	.	.
O=C(CSC1=NS(=O)(=O)c2cc(Cl)ccc2N1)NCc1ccc(F)cc1	.	.	30	.	.	.
COc1ccc(-c2nnc(NC(=O)CS(=O)(=O)c3ccc(F)cc3)o2)c(OC)c1	.	.	.	.	.	.
O=C(NCCc1ccccc1)C(=O)c1cn(CC(=O)N2CCCC2)c2ccccc12	.	.	24	.	.	.
COc1cc(NC(=O)c2cccs2)c(C(=O)OCC(=O)c2cc(C)n(-c3ccc(F)cc3)c2C)cc1OC	17	.	.	.	.	.
CN1CCS/C1=C\C=C1/SC(=S)N(CC(=O)O)C1=O	39.6	.	.	/	/	/
CCOC(=O)c1cc2c(C)n(-c3ccc(OCC)cc3)c(C)c2ccc1=O	.	.	.	.	.	.
CCCn1nnc(NC(=O)c2ccc([N+](=O)[O-])cc2Cl)n1	15.2	.	.	.	63.5	.
CCOc1ccccc1NC(=O)C1CCCCN1S(=O)(=O)c1ccc(F)cc1 (centres undefined)	.	.	.	.	52.9	.
C=C1/C=C(\C)[C@](C)(O)C[C@H](O)CC(=O)[C@H](O)[C@@H](O)[C@H](C)C[C@H](C)OC(=O)/C(C)=C/CC/C=C/[C@@H]2O[C@H]2C[C@H](C)C1	/	/	/	.	.	.
Cc1cc(N)ccc1NC(=O)CN1CCCC1	.	.	.	.	.	.
CC(C)(C)N(Cc1ccc2c(c1)OCO2)C(=O)/C=C\S(=O)c1ccccc1 (centres undefined)	.	.	.	/	/	/
O=C(Nc1ccc([N+](=O)[O-])cc1)c1ccccc1F	.	.	.	.	.	.
Cc1ccc(C(=O)NCC2CCCN2S(=O)(=O)c2cccs2)cc1C (centres undefined)	.	.	.	.	34	.
COCCNc1nnc(SCC(=O)NC(=O)c2ccccc2OC)s1	.	.	.	.	.	.
Cc1nc2c(-c3ccccc3)c(C)[nH]n2c(=O)c1Cc1ccccc1	.	.	.	.	.	.
CC(C)Nc1ccc(Cl)cc1[N+](=O)[O-]	/	/	/	.	.	.
COCC(C)NC(=O)c1nn(Cc2ccccc2)c(=O)c2ccccc12 (centres undefined)	.	.	.	.	74	.
CCn1c(/C=C/c2ccccc2)nc2ccccc21	.	.	.	.	48	.
Cc1nn(C)c(C)c1NC(=O)Nc1ccc(Cl)c(Cl)c1	.	.	.	44	.	.
COc1ccc(/C(O)=C2/C(=O)C(=O)N(CCN3CCOCC3)C2c2ccccn2)cc1 (centres undefined)	.	.	.	.	68	.
Cn1nnnc1Sc1ncnc2scc(-c3ccc([N+](=O)[O-])cc3)c12	.	.	.	.	39.3	.
COc1cc(C2C(C(C)=O)=C(O)C(=O)N2Cc2ccccc2)ccc1O (centres undefined)	.	.	.	/	/	/

Screening data (PubChem BioAssay)
